Data: ChEMBL document CHEMBL1649530, “Pharmacokinetics and pharmacodynamics of a novel triazole, isavuconazole: mathematical modeling, importance of tissue concentrations, and impact of immune status on antifungal effect” (Antimicrob Agents Chemother, 2009)
≈ marks a conversion by molar mass, not a printed value. Calls of active or inactive are those of the source. No cut-off for these calls is given here.

Legend:
[1] = Ratio of AUC to MIC in mouse infected with Candida albicans FA/6862 at 3.37 mg/kg, sc QID; details: route subcutaneous
[2] = Ratio of AUC to MIC in mouse infected with Candida albicans FA/6862 at 8.12 mg/kg, sc administered as single dose; assay type: functional; details: route subcutaneous
Candida albicans [3] = assay: Antifungal activity against Candida albicans FA/6862 assessed as postantifungal effect at 2 times MIC by CLSI M27-A2 method; assay type: functional
In short: (§1)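 Log-phase organism washed in PBS, resuspended at 1 × 10^6 CFU/ml in warmed RPMI 1640 + 2% glucose, pre-incubated 30 min at 37°C. Drug added at 1/10× to 100× MIC for 3 h, then washed twice and regrown in drug-free RPMI. Quantitative subcultures hourly to 8 h, then 14 and 24 h. PAFE = delay in reaching +1 log10 CFU/ml versus drug-free controls.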

[4] = Ratio of AUC to MIC in mouse infected with Candida albicans FA/6862 at 5.35 mg/kg, sc administered as single dose; assay type: functional; details: route subcutaneous
[5] = Ratio of AUC to MIC in mouse infected with Candida albicans FA/6862 at 2.03 mg/kg, sc QID; assay type: functional; details: route subcutaneous
Candida albicans [6] = assay: Antifungal activity against Candida albicans FA/6862 infected in mouse assessed as fungal load per gram of kidney at 1.6 to 28 mg/kg, sc measured after 29 hrs postinfection; details: dose mg/kg 1.6-28; route subcutaneous
[7] = Ratio of AUC to MIC in mouse infected with Candida albicans FA/6862 at 1.63 mg/kg, sc BID; assay type: functional; details: route subcutaneous
[8] = Terminal half life in mouse at 1.6 to 13 mg/kg, sc; assay type: ADME, organism-based; parameters: dose 1.6-13 mg/kg, route subcutaneous; details: in vivo, read-out: beta t1/2 (converted)
In short: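 Infected, cyclophosphamide-neutropenic mice given single sc doses. Plasma collected by cardiac puncture at 0.5–24 h, three mice per time point. Plasma stabilized with citric acid and assayed by LC-MS/MS. Half-life derived from a population PK model co-fitting plasma, kidney and fungal burden data.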

[9] = Ratio of AUC to MIC in mouse infected with Candida albicans FA/6862 at 1.34 mg/kg, sc QID; assay type: functional; details: route subcutaneous
Candida albicans [10] = assay: Antifungal activity against Candida albicans FA/6862 by CLSI M27-A2 method; assay type: functional
In short: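 Broth microdilution per CLSI M27-A2. Run in duplicate on three separate occasions; modal MIC used.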

[11] = Ratio of AUC to MIC in mouse infected with Candida albicans FA/6862 at 4.06 mg/kg, sc BID; assay type: functional; details: route subcutaneous
[12] = Ratio of AUC to MIC in mouse infected with Candida albicans FA/6862 at 2.67 mg/kg, sc BID; assay type: functional; details: route subcutaneous
[13] = Ratio of AUC to MIC in mouse infected with Candida albicans FA/6862 at 6.74 mg/kg, sc BID; assay type: functional; details: route subcutaneous
Candida albicans [14] = assay: Antifungal activity against Candida albicans FA/6862 assessed as postantifungal effect at =< 1 time MIC by CLSI M27-A2 method; assay type: functional, organism-based
In short: as §1

Candida albicans [15] = assay: Antifungal activity against Candida albicans FA/6862 assessed as postantifungal effect at 5 to 100 times MIC by CLSI M27-A2 method; assay type: functional
In short: as §1

[16] = Ratio of AUC to MIC in mouse infected with Candida albicans FA/6862 at 13.48 mg/kg, sc administered as single dose; assay type: functional; details: route subcutaneous
[17] = Ratio of AUC to MIC in mouse infected with Candida albicans FA/6862 at 0.82 mg/kg, sc QID; assay type: functional; details: route subcutaneous
[18] = Ratio of AUC to MIC in mouse infected with Candida albicans FA/6862 at 3.27 mg/kg, sc administered as single dose; assay type: functional; details: route subcutaneous

RatioAUC/MIC [1]: 1544.75 | RatioAUC/MIC [2]: 969.5 | RatioAUC/MIC [4]: 630 | RatioAUC/MIC [5]: 930.5 | RatioAUC/MIC [7]: 384.25 | half-life [8]: 3.41 h | RatioAUC/MIC [9]: 614.25 | MIC (Candida albicans [10]): 4 ng/mL (≈ 9.14 nM) | RatioAUC/MIC [11]: 960.25 | RatioAUC/MIC [12]: 633.75 | RatioAUC/MIC [13]: 1584.5 | RatioAUC/MIC [16]: 1599.75 | RatioAUC/MIC [17]: 372.25 | RatioAUC/MIC [18]: 387.75
SMILES: C[C@@H](c1nc(-c2ccc(C#N)cc2)cs1)[C@](O)(Cn1cncn1)c1cc(F)ccc1F [ISAVUCONAZOLE]
Time (Candida albicans [3]): 2 h | log10cfu (Candida albicans [6]): 5.5 | Activity (Candida albicans [14]): inactive | Time (Candida albicans [15]): 5 h
